Data set [1] is described as follows: Solubility of the compound in alphaMEM containing 5% FCS and 1% DMSO by HPLC analysis. The format is physicochemical. The essentials: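 Saturated drug solutions were incubated at 37 °C in αMEM with 5% FCS and 1% DMSO. Dissolved drug was quantified by HPLC.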
Data set [2] deals with HCT-116. Kind of data set: Cytotoxicity against human HCT116 cells incubated for 4 hrs under anaerobic condition measured after 5 days by sulforhodamine B assay. The format is functional, cell-based. The essentials:
(§1)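 STR-authenticated, mycoplasma-free HCT116 cells in αMEM + 5% FCS were seeded at 700 cells/well and allowed 2 h to attach. Drug was added from DMSO stocks (<1% DMSO) in serial 3-fold dilutions for 4 h, oxic or anoxic (Pd-catalyst anaerobic chamber, medium pre-equilibrated ≥3 days). After washing, cells regrew for 5 days before SRB staining and IC50 determination.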

In data set [3] the test system is HCT-116. The data set is described as follows: Hypoxic cytotoxicity ratio of IC50 for human HCT116 cells under oxic condition to IC50 for human HCT116 cells under anoxic condition. The method, boiled down:
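HCT116 cells, 700 per well and attached 2 h, got a 4 h exposure to 3-fold serial dilutions (<1% DMSO) under air or in a Pd-catalyst anaerobic chamber with pre-equilibrated medium. Cells were washed, regrown 5 days, and stained with sulforhodamine B to give IC50. HCR = oxic IC50 / anoxic IC50.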

In data set [4] the test system is HCT-116. The data set is described as follows: Hypoxia radiosensitization activity in human HCT116 cells assessed as survival ratio by measuring ratio of cell survival with 15 Gy radiation in absence to presence of compound at anoxic IC50 preincubated for 1 hr followed by 15 Gy irradiation measured after 10 days by methylene blue staining-based cell counting method. It counts as functional. The method, boiled down:
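Anoxic HCT116 cells were seeded at 10^5/well and treated at the anoxic IC50 concentration for 1 h at room temperature. They were irradiated with 15 Gy (60Co, ~2 Gy/min) in a sealed steel box, then plated clonogenically. Colonies of >50 cells were counted […]. SR15 = survival with radiation / survival with drug + radiation.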

In data set [5] the test system is HCT-116. Kind of data set: Hypoxia radiosensitization activity in human HCT116 cells assessed as sensitizer enhancement ratio by measuring ratio of radiation dose for 1% survival in absence to presence of compound at 0.4 mM preincubated for 1 hr followed by irradiation measured after 10 days by methylene blue staining-based cell counting method. The format is functional.

Data set [6] has as its system HCT-116. Kind of data set: Hypoxia radiosensitization activity in human HCT116 cells assessed as sensitizer enhancement ratio by measuring ratio of radiation dose for 1% survival in absence to presence of compound at 0.4 mM preincubated for 1 hr followed by irradiation measured after 10 days by methylene blue staining-based cell counting method relative to misonidazole. It counts as functional.

In data set [7] the test system is HCT-116. Kind of data set: Hypoxia radiosensitization activity in human HCT116 cells assessed as survival ratio by measuring ratio of cell survival with radiation in absence to presence of compound at 0.4 mM preincubated for 1 hr followed by 6 to 29 Gy irradiation measured after 10 days by methylene blue staining-based cell counting method. It counts as functional.

The subject of data set [8] is HCT-116. The data set is described as follows: Hypoxia radiosensitization activity in human HCT116 cells assessed as survival ratio by measuring ratio of cell survival with radiation in absence to presence of compound at 0.4 mM preincubated for 1 hr followed by 6 to 29 Gy irradiation measured after 10 days by methylene blue staining-based cell counting method relative to misonidazole. The format is functional.

For data set [9], the system named is Mus musculus. The data set is described as follows: Drug level in NIH-III mouse assessed as maximum achievable dose at 10 ml/kg, iv. The format is ADME. The following applies: in vivo. The method, boiled down: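 Non-tumor-bearing female NIH-III mice (~20 g) received freshly prepared solutions i.v. at 10 mL/kg in 0.9% saline with 1% DMSO, or saline with 2 molar equivalents NaHCO3 for phosphate prodrugs. MAD was the maximum dose that dissolved in the injection volume.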

Data set [10] has as its system Plasma. The data set is described as follows: Cmax in plasma of NIH-III mouse xenografted with human HCT116 cells at 1.12 mmol/kg, iv administered as single dose by HPLC analysis. The following applies: in vivo. Also noted: dose 1.12 mmol/kg, route intravenous. The format is ADME, organism-based. The essentials:
(§2)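 Female NIH-III mice bearing subcutaneous HCT116 xenografts (10^6 cells inoculated). At ca. 300 mm3 tumor size, a single i.v. dose was given at the MAD or 75% of the MTD. Vehicle was 0.9% saline with 1% DMSO, or saline with 2 molar equivalents NaHCO3 for phosphate prodrugs. Plasma and tumor were sampled at multiple times by cardiac puncture and excision, assayed by HPLC, and analysed noncompartmentally.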
For orientation: A xenograft is tissue or cells of one species grown in another, often human tumour cells in immunodeficient mice.

Data set [11] can be described thus: Tmax in plasma of NIH-III mouse xenografted with human HCT116 cells at 1.12 mmol/kg, iv administered as single dose by HPLC analysis. It counts as ADME, organism-based. The method, boiled down: (§3)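 Female NIH-III mice bearing subcutaneous HCT116 tumors (10^6 cells; ~300 mm3) got a single i.v. dose at the MAD or 75% of the MTD. Vehicle was saline with 1% DMSO, or saline with 2 equivalents of NaHCO3 for the phosphates. Plasma and tumor were sampled at multiple times by cardiac puncture and excision, drug was measured by HPLC, and Tmax came from noncompartmental analysis.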

Data set [12] is described as follows: Cmax in tumor of NIH-III mouse xenografted with human HCT116 cells at 1.12 mmol/kg, iv administered as single dose by HPLC analysis. The format is ADME, organism-based, Neoplasm. Also noted: dose 1.12 mmol/kg, route intravenous. The following applies: in vivo. The essentials: as §2
Data set [13] in a line: Tmax in tumor of NIH-III mouse xenografted with human HCT116 cells at 1.12 mmol/kg, iv administered as single dose by HPLC analysis. The format is ADME, organism-based, Neoplasm. The essentials: as §3
The subject of data set [14] is HCT-116. Kind of data set: In vivo hypoxia radiosensitization activity in human HCT116 cells xenografted in NIH-III mouse assessed as survival ratio by measuring ratio of cell survival with 12.5 Gy radiation in absence to presence of compound at 1.12 mmol/kg, iv pretreated as single dose for 10 mins followed by irradiation measured after 18 hrs by excision assay. The format is functional.

The subject of data set [15] is HCT-116. Kind of data set: Cytotoxicity against human HCT116 cells incubated for 4 hrs under aerobic condition measured after 5 days by sulforhodamine B assay. The format is cell-based. The method, boiled down:
as §1

The subject of data set [16] is HCT-116. Kind of data set: Cytotoxicity against human HCT116 cells at anoxic IC50 incubated for 1 hr at 21 degC by clonogenic survival assay. The following applies: hct-116, 1 h.
Data set [17] relates to HCT-116. Kind of data set: Hypoxia radiosensitization activity in human HCT116 cells assessed as sensitizer enhancement ratio by measuring ratio of radiation dose for 1% survival in absence to presence of compound at 9.8 mM preincubated for 1 hr followed by irradiation measured after 10 days by methylene blue staining-based cell counting method. It counts as functional.

Data set [18] deals with HCT-116. The data set is described as follows: Hypoxia radiosensitization activity in human HCT116 cells assessed as sensitizer enhancement ratio by measuring ratio of radiation dose for 1% survival in absence to presence of compound at 9.8 mM preincubated for 1 hr followed by irradiation measured after 10 days by methylene blue staining-based cell counting method relative to misonidazole. The format is functional.

In data set [19] the test system is HCT-116. Kind of data set: Hypoxia radiosensitization activity in human HCT116 cells assessed as survival ratio by measuring ratio of cell survival with radiation in absence to presence of compound at 9.8 mM preincubated for 1 hr followed by 6 to 29 Gy irradiation measured after 10 days by methylene blue staining-based cell counting method. The format is functional.

Data set [20] concerns HCT-116. Kind of data set: Hypoxia radiosensitization activity in human HCT116 cells assessed as survival ratio by measuring ratio of cell survival with radiation in absence to presence of compound at 9.8 mM preincubated for 1 hr followed by 6 to 29 Gy irradiation measured after 10 days by methylene blue staining-based cell counting method relative to misonidazole. The format is functional.

A short description of data set [21]: Toxicity in NIH-III mouse at 10 ml/kg, iv. The following applies: in vivo. The method, boiled down:
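MTD was the highest dose without drug-related deaths, >15% body-weight loss or severe morbidity. MAD was the maximum dose soluble in the injection volume. Vehicle was 0.9% saline with 1% DMSO, or for phosphate prodrugs saline with 2 molar equivalents of NaHCO3.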

Data set [22] deals with Plasma. The data set is described as follows: Cmax in plasma of NIH-III mouse xenografted with human HCT116 cells at 1.24 mmol/kg, iv administered as single dose by HPLC analysis. The following applies: in vivo. Also noted: dose 1.24 mmol/kg, route intravenous. It counts as ADME, organism-based. The method, boiled down:
as §2

Data set [23] is described as follows: Tmax in plasma of NIH-III mouse xenografted with human HCT116 cells at 1.24 mmol/kg, iv administered as single dose by HPLC analysis. It counts as ADME, organism-based. The method, boiled down:
as §3

The nature of data set [24]: Cmax in tumor of NIH-III mouse xenografted with human HCT116 cells at 1.24 mmol/kg, iv administered as single dose by HPLC analysis. It counts as ADME, organism-based, Neoplasm. Also noted: dose 1.24 mmol/kg, route intravenous. To be noted: in vivo. The essentials: as §2
A short description of data set [25]: Tmax in tumor of NIH-III mouse xenografted with human HCT116 cells at 1.24 mmol/kg, iv administered as single dose by HPLC analysis. It counts as ADME, organism-based, Neoplasm. To be noted: 0.93 mmol/kg, in the assay text read “0.93 mmol/kg” for “1.24 mmol/kg”. The essentials: as §3
Data set [26] concerns HCT-116. Kind of data set: In vivo hypoxia radiosensitization activity in human HCT116 cells xenografted in NIH-III mouse assessed as survival ratio by measuring ratio of cell survival with 12.5 Gy radiation in absence to presence of compound at 1.24 mmol/kg, iv pretreated as single dose for 10 mins followed by irradiation measured after 18 hrs by excision assay. It counts as functional.

Data set [27] in a line: Electrophilicity of the compound in pH 7 phosphate buffer assessed as one-electron reduction potential. The essentials: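 The one-electron reduction potential was set by pulse radiolysis equilibria at pH 7.0 (2.5 mM phosphate), established within 20 µs against benzylviologen, methylviologen or triquat. ΔE came from equilibrium constants via the Nernst equation, at three concentration ratios and 22 ± 2 °C.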

The test system of data set [28] is Mus musculus. Kind of data set: Toxicity in NIH-III mouse xenografted with human HCT116 cells assessed as change in body weight with 12.5 Gy radiation at 0.93 mmol/kg, iv administered as single dose. The following applies: in vivo.

The structures appear in SMILES notation. Some results are limits rather than exact numbers.

As a reminder, the solubility is how much of the substance goes into solution per volume. Low values mean a poorly soluble substance, high ones a readily soluble substance. As usually defined, the IC50 is the concentration that inhibits the measured activity by half. Lower therefore signals inhibition by little substance. In general, Cmax refers to the maximum level reached in the sampled fluid or tissue. One may read the Tmax as the time at which the peak concentration occurs. Take `O=[N+]([O-])c1nccn1CCS(=O)(=O)NCCN1CCOCC1`: the solubility in data set [1] is above 163 mM. The figures for the IC50 in data set [2] and in data set [15] were 0.4 mM and 0.38 to 4.8 mM, respectively. The “Ratio IC50” value in data set [3] was found to be 10. Moreover, the Ratio in data set [4] was 6; in data set [5], 1.357; in data set [7] it was 5; in data set [14], 2. Moreover, the entries for the “fold change (FC)” value in data set [6] and in data set [8] were 0.92 and 0.57, respectively. Besides, the Drug uptake in data set [9] stood at 1.12 mmol/kg. Further, the maximum concentration (Cmax) is 1040 µM in data set [10] and 410 µM in data set [12]. Besides, the values for the time to peak (Tmax) in [11] and in [13] were 5 min and 10 min, respectively. Further, the Activity result in data set [16] is given as “Non-Toxic”.
In the case of `O=[N+]([O-])c1cncn1CCN1CCOCC1` [NIMORAZOLE], the solubility in [1] was above 100 mM. The molecule further came in with an IC50 in data set [2] of 9.8 mM. Also, the “Ratio IC50” value in data set [3] was determined as 0.8. For the same molecule, the Ratio is 37 in data set [4], 1.8 in data set [17], 44.9 in [19] and 4 in [26]. Besides, the “fold change (FC)” value in [18] stood at 1.27; in [20], 7.28. In data set [21], this molecule came in with an MTD of 1240 µmol/kg. Also, the Cmax in data set [22] was 1210 µM; in data set [24] it was 91 µM. For the same molecule, the time to peak (Tmax) in data set [23] was 5 min; in data set [25], 10 min. The results for the Activity in [27], in [16] and in [28] were -457 mV, “Non-Toxic” and “Non-Toxic”, respectively.

The record behind these values is ChEMBL document CHEMBL4033777, “Next-Generation Hypoxic Cell Radiosensitizers: Nitroimidazole Alkylsulfonamides” (J Med Chem, 2018).
